What all share (assay type): ADME, organism-based, Macaca mulatta
Data set [1] is described as follows: Drug level in normal rhesus monkey thalamus assessed as standard uptake value at 96.3 MBq, iv after 27.5 mins by microPET. To be noted: in vivo.
Data set [2] is described as follows: Drug level in normal rhesus monkey white matter assessed as standard uptake value at 96.3 MBq, iv after 165 mins by microPET. To be noted: in vivo, 2.75 h.
Data set [3] is described as follows: Drug level in normal rhesus monkey thalamus assessed as standard uptake value at 96.3 MBq, iv after 165 mins by microPET. To be noted: in vivo, 2.75 h.
Data set [4] is described as follows: Drug level in normal rhesus monkey pons assessed as standard uptake value at 96.3 MBq, iv after 22.5 mins by microPET. As to conditions: in vivo, 0.375 h.
Data set [5] in a line: Drug level in normal rhesus monkey pons assessed as standard uptake value at 96.3 MBq, iv after 135 mins by microPET. To be noted: in vivo, 2.25 h.
The nature of data set [6]: Drug level in normal rhesus monkey pons assessed as standard uptake value at 96.3 MBq, iv after 155 mins by microPET. As to conditions: in vivo.
Data set [7] is described as follows: Drug level in normal rhesus monkey frontal cortex assessed as standard uptake value at 96.3 MBq, iv after 8 mins by microPET. As to conditions: in vivo.
Data set [8] is described as follows: Drug level in normal rhesus monkey white matter assessed as standard uptake value at 96.3 MBq, iv after 37.5 mins by microPET. To be noted: in vivo, 0.625 h.
A short description of data set [9]: Drug level in normal rhesus monkey pons assessed as standard uptake value at 81.2 MBq, iv after 6 mins by microPET. To be noted: in vivo, 0.1 h.
Data set [10] is described as follows: Drug level in normal rhesus monkey parietal cortex assessed as standard uptake value at 81.2 MBq, iv after 12 mins by microPET. As to conditions: in vivo, 0.2 h.
The nature of data set [11]: Drug level in normal rhesus monkey thalamus assessed as standard uptake value at 81.2 MBq, iv after 8 mins by microPET. To be noted: in vivo.
The nature of data set [12]: Drug level in normal rhesus monkey frontal cortex assessed as standard uptake value at 81.2 MBq, iv after 57.5 mins by microPET. To be noted: in vivo.
The nature of data set [13]: Drug level in normal rhesus monkey cerebellum assessed as standard uptake value at 81.2 MBq, iv after 17.5 mins by microPET. As to conditions: in vivo. The essentials: (§1)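 One normal rhesus monkey, each tracer given iv via the vena saphena (81.2, 96.3 or 109.4 MBq), with 1 day between tracer injections. Dynamic brain μPET over 180 min used frames of 5 × 60 s, 5 × 120 s, 9 × 300 s and 12 × 600 s. Images were reconstructed by filtered back projection with a RAMP filter. Regional time-activity curves were expressed as SUV.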

Data set [14] can be described thus: Drug level in normal rhesus monkey cerebellum assessed as standard uptake value at 81.2 MBq, iv after 57.5 mins by microPET. To be noted: in vivo. Summed up:
as §1

Data set [15] is described as follows: Drug level in normal rhesus monkey frontal cortex assessed as standard uptake value at 81.2 MBq, iv after 27.5 mins by microPET. As to conditions: in vivo.
Data set [16] is described as follows: Drug level in normal rhesus monkey cerebellum assessed as standard uptake value at 152.9 MBq, iv after 1.5 mins by microPET. As to conditions: in vivo, 0.025 h. Summed up: (§2)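 One normal rhesus monkey received each tracer via the vena saphena, with 1 day between injections. Dynamic μPET ran 180 min for 18F tracers (5×60 s, 5×120 s, 9×300 s, 12×600 s) and 90 min for the 11C tracer (5×60 s, 5×120 s, 9×300 s, 3×600 s). Filtered back-projection reconstruction (RAMP filter) was used. Time-activity curves were drawn to give regional SUV.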

Data set [17] is described as follows: Drug level in normal rhesus monkey cerebellum assessed as standard uptake value at 152.9 MBq, iv after 32.5 mins by microPET. As to conditions: in vivo. Summed up:
(§3)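 Single normal rhesus monkey; tracer given iv via the vena saphena, 1 day apart from the other tracer injections. Dynamic μPET ran 90 min (5×60 s, 5×120 s, 9×300 s, 3×600 s). Images were reconstructed by filtered back projection with a RAMP filter. Regional time-activity curves were expressed as SUV.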

Data set [18] in a line: Drug level in normal rhesus monkey cerebellum assessed as standard uptake value at 152.9 MBq, iv after 65 mins by microPET. To be noted: in vivo. Summed up:
as §2

Data set [19] can be described thus: Drug level in normal rhesus monkey frontal cortex assessed as standard uptake value at 152.9 MBq, iv after 12 mins by microPET. As to conditions: in vivo, 0.2 h. Summed up: as §3
A short description of data set [20]: Drug level in normal rhesus monkey white matter assessed as standard uptake value at 152.9 MBq, iv after 3.5 mins by microPET. As to conditions: in vivo.
The nature of data set [21]: Drug level in normal rhesus monkey white matter assessed as standard uptake value at 152.9 MBq, iv after 27.5 mins by microPET. As to conditions: in vivo.
Data set [22] is described as follows: Drug level in normal rhesus monkey white matter assessed as standard uptake value at 152.9 MBq, iv after 47.5 mins by microPET. To be noted: in vivo.
Data set [23] is described as follows: Drug level in normal rhesus monkey white matter assessed as standard uptake value at 152.9 MBq, iv after 57.5 mins by microPET. To be noted: in vivo.
Data set [24] is described as follows: Drug level in normal rhesus monkey pons assessed as standard uptake value at 152.9 MBq, iv after 0.5 mins by microPET. To be noted: in vivo.
The nature of data set [25]: Drug level in normal rhesus monkey parietal cortex assessed as standard uptake value at 152.9 MBq, iv after 2.5 mins by microPET. As to conditions: in vivo.
The nature of data set [26]: Drug level in normal rhesus monkey parietal cortex assessed as standard uptake value at 152.9 MBq, iv after 32.5 mins by microPET. To be noted: in vivo.
Data set [27] in a line: Drug level in normal rhesus monkey cerebellum assessed as standard uptake value at 109.4 MBq, iv after 15.5 mins by microPET. As to conditions: in vivo.
Data set [28] in a line: Drug level in normal rhesus monkey cerebellum assessed as standard uptake value at 109.4 MBq, iv after 27.5 mins by microPET. As to conditions: in vivo. The essentials: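 Single normal rhesus monkey; each tracer given iv via the vena saphena, with 1 day between tracer injections. Dynamic μPET ran 180 min (5×60 s, 5×120 s, 9×300 s, 12×600 s). Images were reconstructed by filtered back projection with a RAMP filter. Regional time-activity curves were expressed as SUV.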

Data set [29] can be described thus: Drug level in normal rhesus monkey cerebellum assessed as standard uptake value at 109.4 MBq, iv after 75 mins by microPET. To be noted: in vivo, 1.25 h. The essentials:
as §2

A short description of data set [30]: Drug level in normal rhesus monkey frontal cortex assessed as standard uptake value at 109.4 MBq, iv after 4.5 mins by microPET. As to conditions: in vivo, 0.075 h. The essentials:
as §1

The nature of data set [31]: Drug level in normal rhesus monkey thalamus assessed as standard uptake value at 109.4 MBq, iv after 42.5 mins by microPET. To be noted: in vivo.
Data set [32] can be described thus: Drug level in normal rhesus monkey white matter assessed as standard uptake value at 109.4 MBq, iv after 0.875 mins by microPET. To be noted: in vivo, 52 s.
Data set [33] in a line: Drug level in normal rhesus monkey white matter assessed as standard uptake value at 109.4 MBq, iv after 22.5 mins by microPET. To be noted: in vivo, 0.375 h.
Data set [34] can be described thus: Drug level in normal rhesus monkey parietal cortex assessed as standard uptake value at 109.4 MBq, iv after 4.5 mins by microPET. As to conditions: in vivo, 0.075 h.
A short description of data set [35]: Drug level in normal rhesus monkey parietal cortex assessed as standard uptake value at 109.4 MBq, iv after 42.5 mins by microPET. As to conditions: in vivo.
A short description of data set [36]: Drug level in normal rhesus monkey parietal cortex assessed as standard uptake value at 109.4 MBq, iv after 123 mins by microPET. To be noted: in vivo, 2.05 h.

For the compound `CN(C)c1ccc2nc(-c3ccc([18F])cc3)sc2c1`, the SUV in [1] amounted to 2.31; in data set [2], 1.55; in data set [3], 1.86; in data set [4], 1.78; in data set [5], 1.92; in data set [6], 1.87. Further, the SUV in data set [7] came to 1.98; in data set [8], 1.46.
In the case of `CNc1ccc2nc(-c3ccc([18F])cc3)sc2c1`, the SUV in data set [9] came to 4.164; in data set [10], 4.756; in [11], 4.734; in [12] it was 5.004; in data set [13], 2.753; in data set [14] it was 2.522. Also, in [15], the SUV was 5.784.
Take `[11CH3]Nc1ccc(-c2nc3ccc(O)cc3s2)cc1` [PITTSBURGH COMPOUND B]: the SUV was 0.677 in data set [16]; 1.143 in data set [17]; 0.723 in [18]; 2.027 in [19]; 1.053 in data set [20]; 1.209 in data set [21]. Besides, the SUV in [22] worked out at 0.943; in data set [23] it was 0.957; in data set [24] it was 0.041; in data set [25], 1.106; in [26], 1.081.
Regarding `Nc1ccc2nc(-c3ccc([18F])cc3)sc2c1`, the SUV in data set [27] is 4.94; in data set [28], 4.16; in data set [29], 2.92; in [30], 5.43; in [31] it was 5.55; in [32], 1.16. Further, the SUV in [33] is 3.04; in [34] it was 5.12; in data set [35], 4.54; in data set [36], 3.56.

(Values after ChEMBL document CHEMBL1154674, “Synthesis and evaluation of three 18F-labeled aminophenylbenzothiazoles as amyloid imaging agents” (J Med Chem, 2009).)
